The values below come from ChEMBL document CHEMBL3769340, “Drug design, synthesis, in vitro and in silico evaluation of selective monoaminoxidase B inhibitors based on 3-acetyl-2-dichlorophenyl-5-aryl-2,3-dihydro-1,3,4-oxadiazole chemical scaffold” (Eur J Med Chem, 2016).

For data set [1], the target named is T1, Amine oxidase [flavin-containing] A (Homo sapiens, UniProt P21397).
T1 sequence (P21397 whole entry): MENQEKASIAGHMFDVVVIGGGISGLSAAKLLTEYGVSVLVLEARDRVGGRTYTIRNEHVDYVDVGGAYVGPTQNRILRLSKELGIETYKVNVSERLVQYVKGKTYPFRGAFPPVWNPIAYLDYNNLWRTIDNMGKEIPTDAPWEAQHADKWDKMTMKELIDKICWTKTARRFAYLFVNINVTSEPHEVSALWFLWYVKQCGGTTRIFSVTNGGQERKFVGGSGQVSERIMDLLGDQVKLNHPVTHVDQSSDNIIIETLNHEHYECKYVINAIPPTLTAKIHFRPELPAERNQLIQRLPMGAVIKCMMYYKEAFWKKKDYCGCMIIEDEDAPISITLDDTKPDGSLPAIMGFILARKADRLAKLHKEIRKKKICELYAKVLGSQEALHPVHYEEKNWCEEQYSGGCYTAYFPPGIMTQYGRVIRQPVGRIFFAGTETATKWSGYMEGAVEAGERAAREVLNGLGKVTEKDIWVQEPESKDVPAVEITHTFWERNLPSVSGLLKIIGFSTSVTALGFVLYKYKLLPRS
As to the kind of experiment: Inhibition of human recombinant MAO-A expressed in baculovirus infected BTI cells using p-tyramine as substrate at 100000 nM after 15 mins by Amplex Red-based fluorescence assay. The following applies: 0.25 h, 100 µM. In a few lines:
(§1)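 Recombinant hMAO-A or hMAO-B, set to oxidize 165 pmol p-tyramine/min in controls, preincubated with compound for 15 min at 37 °C in the dark. Reaction started with Amplex Red, horseradish peroxidase (1 U/mL) and p-tyramine. Resorufin fluorescence read at 37 °C (ex 545, em 590 nm), with an enzyme-free buffer blank subtracted. Single highest concentration tested: 100000 nM, or 1×10⁶ nM.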

In data set [2] the target is T2, Amine oxidase [flavin-containing] B (Homo sapiens, UniProt P27338).
T2 sequence (P27338 whole entry): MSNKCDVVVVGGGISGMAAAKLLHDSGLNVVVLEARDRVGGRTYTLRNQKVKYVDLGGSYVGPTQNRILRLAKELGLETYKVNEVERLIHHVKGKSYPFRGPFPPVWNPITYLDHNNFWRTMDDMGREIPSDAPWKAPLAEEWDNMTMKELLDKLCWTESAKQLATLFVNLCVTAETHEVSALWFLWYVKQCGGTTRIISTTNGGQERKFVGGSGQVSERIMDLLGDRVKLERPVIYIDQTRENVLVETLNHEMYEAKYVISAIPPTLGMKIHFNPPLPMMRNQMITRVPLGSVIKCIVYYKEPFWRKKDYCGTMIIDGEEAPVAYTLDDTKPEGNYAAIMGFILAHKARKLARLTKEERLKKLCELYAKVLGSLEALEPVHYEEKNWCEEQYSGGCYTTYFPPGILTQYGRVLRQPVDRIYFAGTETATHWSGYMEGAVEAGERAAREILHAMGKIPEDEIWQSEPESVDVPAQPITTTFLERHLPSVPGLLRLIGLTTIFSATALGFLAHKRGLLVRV
Briefly: Inhibition of human recombinant MAO-B expressed in baculovirus infected BTI cells using p-tyramine as substrate at 100000 nM after 15 mins by Amplex Red-based fluorescence assay. The following applies: 0.25 h; for inhibition (INH): bti, 100 µM. Put shortly:
as §1

Data set [3] deals with T2, Amine oxidase [flavin-containing] B. Briefly: Inhibition of human recombinant MAO-B expressed in baculovirus infected BTI cells using p-tyramine as substrate after 15 mins by Amplex Red-based fluorescence assay. It counts as cell-based.
For data set [4] the target is unchanged. Briefly: Inhibition of human recombinant MAO-B expressed in baculovirus infected BTI cells using p-tyramine as substrate at 1x10'6 nM after 15 mins by Amplex Red-based fluorescence assay. To be noted: 0.25 h. Put shortly: as §1

Usually inhibition stands for the relative decrease from the control value, in per cent. The term IC50 denotes the concentration that inhibits the measured activity by half.

As for `CC(=O)N1N=C(c2ccccc2)OC1c1ccc(Cl)c(Cl)c1` (stereo not given), the “inhibition (INH)” value in data set [1] is listed as “Not Active”. The inhibition at 100 µM in data set [2] (BTI) came out at 40%.

Take `CC(=O)N1N=C(c2ccc(Br)cc2)OC1c1ccc(Cl)c(Cl)c1` (stereo not given): the “inhibition (INH)” value in data set [1] is on record as “Not Active”. The IC50 in data set [3] is 67.7 nM.

As to `CC(=O)N1N=C(c2ccc([N+](=O)[O-])cc2)OC1c1ccc(Cl)c(Cl)c1` (racemic), the “inhibition (INH)” value in data set [1] is reported as “Not Active”. Besides, in data set [3], the IC50 worked out at 9.46 nM.

In the case of `COc1ccc(C2=NN(C(C)=O)C(c3ccc(Cl)c(Cl)c3)O2)cc1` (stereo not given), the “inhibition (INH)” value in data set [1] is recorded as “Not Active”. The half-maximal inhibitory concentration (IC50) in data set [3] was 218 nM.

Take `CC(=O)N1N=C(c2ccc([N+](=O)[O-])cc2)O[C@H]1c1ccc(Cl)c(Cl)c1`: in data set [3], the IC50 was 523 nM.

`CC(=O)N1N=C(c2ccccc2C)OC1c1ccc(Cl)c(Cl)c1` (stereo not given): the “inhibition (INH)” value in data set [1] was “Not Active”. The IC50 in data set [3] worked out at 2460 nM.

As for `CC(=O)N1N=C(c2ccc(Cl)cc2)O[C@@H]1c1ccc(Cl)c(Cl)c1`, the IC50 in data set [3] was 204 nM.

In the case of `CC(=O)N1N=C(c2ccc(C#N)cc2)OC1c1ccc(Cl)c(Cl)c1` (stereo not given), the “inhibition (INH)” value in data set [1] and in data set [2] was “Not Active” in each case.

Consider `CC(=O)N1N=C(c2ccc(Cl)cc2)OC1c1ccc(Cl)c(Cl)c1` (racemic), for which, in data set [1], the “inhibition (INH)” value was “Not Active”. In data set [3], the half-maximal inhibitory concentration (IC50) was found to be 627 nM.

Regarding `CC(=O)N1N=C(c2ccc(N(C)C)cc2)OC1c1ccc(Cl)c(Cl)c1` (stereo not given), the “inhibition (INH)” value in data set [1] and in data set [2] was “Not Active” each time.

Consider `CC(=O)N1N=C(c2ccc(Cl)cc2)O[C@H]1c1ccc(Cl)c(Cl)c1`, for which, in data set [2], the “inhibition (INH)” value is listed as “Not Active”.

For `O=C(NCCN1CCOCC1)c1ccc(Cl)cc1` [MOCLOBEMIDE], the “inhibition (INH)” value in data set [4] was “Not Active”.

With `CC(=O)N1N=C(c2ccc(C)cc2)OC1c1ccc(Cl)c(Cl)c1` (stereo not given), the “inhibition (INH)” value in data set [1] is listed as “Not Active”. Moreover, the IC50 in data set [3] was found to be 19.3 nM.

With `CC(=O)N1N=C(c2ccc([N+](=O)[O-])cc2)O[C@@H]1c1ccc(Cl)c(Cl)c1`, in data set [3], the IC50 was 7.61 nM.

On to `CC(=O)N1N=C(c2ccncc2)OC1c1ccc(Cl)c(Cl)c1` (stereo not given), for which the “inhibition (INH)” value in data set [1] is recorded as “Not Active”. Also, the IC50 in data set [3] is 69400 nM.
